One test deals with CCRF-CEM. In words: Antiproliferative activity against human CEM cells after 72 hrs by calcein AM staining based fluorescence assay. It counts as functional. Summed up:
(§1)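 Cells treated with three-fold compound dilutions in triplicate for 72 h. Calcein AM added afterwards and live-cell fluorescence read at 485/538 nm (ex/em). GI50, the concentration lethal to 50% of tumour cells, calculated from dose-response curves.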

For test [1], the target named is T1, Proteasome Macropain subunit MB1 (Homo sapiens, UniProt P28074).
T1 sequence (P28074 whole entry): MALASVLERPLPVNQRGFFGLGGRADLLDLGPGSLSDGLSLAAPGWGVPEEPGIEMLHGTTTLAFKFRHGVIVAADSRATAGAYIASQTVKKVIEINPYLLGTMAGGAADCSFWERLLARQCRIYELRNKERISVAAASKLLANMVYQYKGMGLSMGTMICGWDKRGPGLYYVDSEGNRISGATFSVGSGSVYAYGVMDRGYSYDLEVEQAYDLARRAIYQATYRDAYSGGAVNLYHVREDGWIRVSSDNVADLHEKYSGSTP
In words: Inhibition of chymotrypsin-like activity of 26S proteasome beta 5 subunit in human U266 cells using Suc-LLVY-aminoluciferin as substrate after 1 hr by Proteosome-Glo luminescence assay. It counts as cell-based. A digest of the protocol: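 U266 multiple myeloma cells plated at 20,000 cells/well and exposed to varying compound concentrations for 1 h at 37 °C, in duplicate. 26S proteasome activity measured immediately as luciferase-coupled hydrolysis of the β5 substrate Suc-LLVY-aminoluciferin (Proteasome-Glo), read by luminescence. Activity normalised to untreated cells; IC50 derived from dose-response curves.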

Test [2] addresses T2, Proteasome component C5 (Homo sapiens) (UniProt P20618).
T2 sequence (whole entry): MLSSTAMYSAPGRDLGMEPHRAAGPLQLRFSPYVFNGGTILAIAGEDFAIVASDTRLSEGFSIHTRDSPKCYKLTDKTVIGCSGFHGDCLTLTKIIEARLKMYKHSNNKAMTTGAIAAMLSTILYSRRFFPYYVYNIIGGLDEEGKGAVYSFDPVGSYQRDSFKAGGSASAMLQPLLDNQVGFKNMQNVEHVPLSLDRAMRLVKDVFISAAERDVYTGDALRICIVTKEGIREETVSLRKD
In words: Inhibition of caspase like activity of 26S proteasome beta 1 subunit in human U266 cells assessed as residual activity using […] as substrate at 10 uM preincubated for 1 hr followed by substrate addition and measured after 4 hrs by fluorescence assay relative to control. It counts as cell-based.

The next test is filed under the species Homo sapiens. Kind of test: Inhibition of proteasome in human U2OS cells stably expressing GFP fused to short degron assessed as increase in GFP accumulation pre-incubated for 1 hr and measured after 9 hrs by live-cell imaging microscopy. It counts as cell-based.
The subject of a further test is U-266. In words: Antiproliferative activity against human U266 cells after 72 hrs by calcein AM staining based fluorescence assay. It counts as functional. The note with it: U-266, 72 h. Summed up:
as §1

A further test deals with K562. In words: Antiproliferative activity against human K562 cells after 72 hrs by calcein AM staining based fluorescence assay. The test is classed as functional. The note with it: K562, 72 h. A digest of the protocol: as §1
Test [3] deals with T3, Proteasome Macropain subunit MB1 (Homo sapiens) (UniProt P28074).
T3 sequence (whole entry): T1 sequence (P28074 whole entry)
Kind of test: Inhibition of chymotrypsin like activity of 26S proteasome beta 5 subunit in human U266 cells assessed as residual activity using N-Suc-LLVY-AMC as substrate at 10 uM preincubated for 1 hr followed by substrate addition and measured after 4 hrs by fluorescence assay relative to control. It counts as cell-based.

The target in test [4] is Proteasome Macropain subunit (Homo sapiens) (UniProt P49721). Kind of test: Inhibition of trypsin like activity of 26S proteasome beta 2 subunit in human U266 cells assessed as residual activity using […] as substrate at 10 uM preincubated for 1 hr followed by substrate addition and measured after 4 hrs by fluorescence assay relative to control. The test is classed as cell-based.
Chain of Proteasome Macropain subunit (Homo sapiens) (P49721 whole entry): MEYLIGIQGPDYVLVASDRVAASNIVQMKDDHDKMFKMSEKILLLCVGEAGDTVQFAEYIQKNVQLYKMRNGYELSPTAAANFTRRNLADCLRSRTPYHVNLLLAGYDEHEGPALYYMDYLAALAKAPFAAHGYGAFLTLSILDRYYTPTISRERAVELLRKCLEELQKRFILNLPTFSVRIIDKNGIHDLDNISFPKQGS

One may read the GI50 as the concentration at which growth is held to half of that of the control. What is called IC50 is the point on the concentration scale where inhibition reaches its midpoint. Low readings indicate greater potency, high ones weaker potency. `CC(C)C[C@@H](C=O)NC(=O)[C@H](Cc1ccccc1)NC(=O)[C@H](CC(C)C)NC(=O)c1cc(Cl)ccc1OCc1ccccc1`: the GI50 with CCRF-CEM is 430 nM; in the test with U-266, 170 nM; with K562, 1040 nM. Further, in test [1], the IC50 was found to be 67 nM. Moreover, the Activity in test [2] is 40.2%; in test [3] it was 10.6%; in test [4] it was 42.5%. Further, the inhibition result in the test listed under Homo sapiens is “Dose-dependent effect”.

`CC(C)C[C@H](NC(=O)c1cc(Cl)ccc1OCc1ccccc1)C(=O)N[C@@H](Cc1ccccc1)C(=O)NC(C=O)Cc1ccccc1` (some centres undefined): the GI50 in the test on CCRF-CEM is 400 nM; in the test with U-266 it was 460 nM; in the test with K562 it was 1280 nM. Further, 168 nM corresponded to half-maximal inhibition in test [1] (IC50). Also, the figures for the Activity in test [2], in test [3] and in test [4] were more than 100%, 29.1% and 62.3%, respectively. In addition, the inhibition entry in the test filed under Homo sapiens was “Dose-dependent effect”.

`CC(C)C[C@H](NC(=O)c1cc(Cl)ccc1OCc1ccccc1)C(=O)N[C@@H](Cc1ccccc1)C(=O)N[C@H](C=O)Cc1ccccc1`: the GI50 with CCRF-CEM was 440 nM; in the test on U-266, 400 nM; in the test with K562 it was 1450 nM. In addition, the half-maximal inhibitory concentration (IC50) in test [1] worked out at 110 nM. In addition, the values for the Activity in test [2], in test [3] and in test [4] were more than 100%, 25.8% and 47.2%, respectively. The inhibition entry in the test filed under Homo sapiens is “Dose-dependent effect”.

Regarding `CC(C)CC(C=O)NC(=O)[C@H](CC(C)C)NC(=O)[C@H](CC(C)C)NC(=O)c1cc(Cl)ccc1OCc1ccccc1` (some centres undefined), the GI50 in the test on CCRF-CEM is 490 nM; with U-266 it was 290 nM; in the test with K562 it was 610 nM. In test [1], the IC50 was found to be 99 nM. In addition, the figures for the Activity in test [2], in test [3] and in test [4] were 39.2%, 10.4% and 64.2%, respectively. In the test filed under Homo sapiens, the inhibition result was “Dose-dependent effect”.

With `CC(C)CC(C=O)NC(=O)[C@H](Cc1ccccc1)NC(=O)c1cc(Cl)ccc1OCc1ccccc1` (some centres undefined), the GI50 in the test on CCRF-CEM is 15100 nM; in the test on U-266 it was 17700 nM; in the test on K562, 17300 nM. Besides, the IC50 in test [1] is more than 1000 nM. In addition, the figures for the Activity in test [2], in test [3] and in test [4] were 39.9%, 95% and 92%, respectively.

Take `CC(C)CC(C=O)NC(=O)[C@H](CC(C)C)NC(=O)c1cc(Cl)ccc1OCc1ccccc1` (some centres undefined): the values for the GI50 in the test with CCRF-CEM, in the test on U-266 and with K562 were 16300 nM, 37000 nM and 21000 nM, respectively. The IC50 in test [1] was more than 1000 nM. Also, the figures for the Activity in test [2], in test [3] and in test [4] were 35.3%, 84.3% and 88.1%, respectively.

As for `CC(C)C[C@H](NC(=O)c1cc(Cl)ccc1OCc1ccccc1)C(=O)N[C@H](C=O)Cc1ccccc1`, the values for the GI50 in the test with CCRF-CEM, in the test on U-266 and in the test with K562 were 11000 nM, 14800 nM and 16300 nM, respectively. For the same compound, the IC50 in test [1] was more than 1000 nM. In addition, the values for the Activity in test [2], in test [3] and in test [4] were 67.8%, 85.2% and 85.9%, respectively.

Regarding `CC(C)C[C@@H](C=O)NC(=O)c1cc(Cl)ccc1OCc1ccccc1`, the 50% growth inhibitory concentration (GI50) in the test with CCRF-CEM is 24300 nM; in the test on U-266 it was 55800 nM; in the test with K562, 23600 nM. Besides, the IC50 in test [1] is more than 1000 nM. In addition, the Activity in test [2] was found to be 68.2%; in test [3] it was 68.8%; in test [4] it was 57.5%.

Consider `CC(C)C[C@H](NC(=O)c1cc(Cl)ccc1OCc1ccccc1)C(=O)N[C@@H](Cc1ccccc1)C(=O)N[C@@H](C=O)CC(C)C`, for which the GI50 in the test on CCRF-CEM is 400 nM; with U-266 it was 210 nM; in the test on K562 it was 730 nM. Inhibition in test [1] was half-maximal at 75 nM (IC50). The results for the Activity in test [2], in test [3] and in test [4] were 19.7%, 20.7% and more than 100%, respectively.

With `O=C[C@H](Cc1ccccc1)NC(=O)[C@H](Cc1ccccc1)NC(=O)c1cc(Cl)ccc1OCc1ccccc1`, the GI50 in the test with CCRF-CEM is 15500 nM; with U-266, 21700 nM; in the test on K562 it was 27100 nM. In addition, the IC50 in test [1] is more than 1000 nM. For the same compound, the Activity in test [2] was 71.5%; in test [3], 97.3%; in test [4], 78.4%.
